Experimental data as given in ChEMBL document CHEMBL4396883, “Discovery of CDK5 Inhibitors through Structure-Guided Approach” (ACS Med Chem Lett, 2019).
Calls of active or inactive are those of the source. No cut-off for these calls is given here.

What was measured:
[1] = target: Cyclin-dependent kinase 5/CDK5 activator 1 (Homo sapiens, UniProt Q00535); test: (§1) Inhibition of recombinant full length N-terminal GST tagged human CDK5/p25 expressed in baculovirus infected sf9 cells using histone H1 as substrate measured after 60 mins in presence of ATP by ADP-Glo kinase assay; assay type: cell-based
MV4-11 = test: Antiproliferative activity against human MV4-11 cells assessed as growth inhibition measured after 72 hrs by resazurin assay; assay type: functional; settings: MV4-11, 72 h
Summary of the method: (§2)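 Leukemia cells exposed to compound for 72 h; viability read by resazurin reduction. GI50 (concentration giving 50% inhibition of proliferation) reported as mean ± SD of three independent experiments.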

MOLM-13 = test: Antiproliferative activity against human MOLM13 cells assessed as growth inhibition measured after 72 hrs by resazurin assay; assay type: functional; settings: MOLM-13, 72 h; summary of the method: as §2
[2] = target: T1, Cyclin-dependent kinase 5/CDK5 activator 1 (Homo sapiens, UniProt Q00535+Q15078); test: Inhibition of recombinant full length N-terminal GST tagged human CDK5/p25 expressed in baculovirus infected sf9 cells using histone H1 as substrate at 10 uM measured after 60 mins in presence of ATP by ADP-Glo kinase assay relative to control
Target sequence in this assay (Q00535 whole entry): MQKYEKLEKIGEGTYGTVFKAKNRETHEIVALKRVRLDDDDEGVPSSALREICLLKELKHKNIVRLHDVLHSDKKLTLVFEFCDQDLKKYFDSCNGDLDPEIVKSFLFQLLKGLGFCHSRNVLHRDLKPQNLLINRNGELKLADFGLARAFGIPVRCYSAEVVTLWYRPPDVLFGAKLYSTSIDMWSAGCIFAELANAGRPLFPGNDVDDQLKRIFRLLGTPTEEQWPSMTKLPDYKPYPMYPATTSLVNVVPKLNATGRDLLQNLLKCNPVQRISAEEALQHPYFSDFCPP
Target sequence in this assay (Q15078 99-307 partner limits assumed): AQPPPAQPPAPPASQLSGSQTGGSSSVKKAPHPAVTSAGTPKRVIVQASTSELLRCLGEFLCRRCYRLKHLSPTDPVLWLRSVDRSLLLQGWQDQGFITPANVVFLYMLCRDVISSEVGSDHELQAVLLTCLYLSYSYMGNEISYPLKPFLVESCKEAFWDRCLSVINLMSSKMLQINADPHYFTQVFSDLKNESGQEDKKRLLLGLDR

[3] = target: CDK2/Cyclin A2 (Homo sapiens) (UniProt P24941+P20248); test: Inhibition of recombinant full length N-terminal GST tagged human CDK2/CyclinA expressed in baculovirus infected sf9 cells using histone H1 as substrate at 10 uM measured after 30 mins in presence of ATP by ADP-Glo kinase assay relative to control
[4] = target: Cyclin-dependent kinase 4/cyclin D1 (Homo sapiens, UniProt P11802); test: Inhibition of human recombinant N-terminal GST-tagged CDK4 (S4-E303 residues)/Cyclin D1 (Q4-I295 residues) expressed in sf9 cells using RB-CTF as substrate incubated for 90 mins in presence of ATP by ADP-Glo kinase assay
[5] = target: Cyclin-dependent kinase 2/cyclin E1 (Homo sapiens, UniProt P24941); test: Inhibition of CDK2/Cyclin E (unknown origin) incubated for 30 to 120 mins in presence of ATP by ADP-Glo kinase assay; assay type: protein-complex assay
CDK9/cyclin T1 = CDK9/cyclin T1 (Homo sapiens, UniProt P50750); test: Inhibition of human recombinant full length N-terminal GST His6 fused CDK9 (M1 to F372 residues/ N-terminal His6 tagged Cyclin T1 (M1 to K726 residues) expressed in sf9 cells using RBER-IRStide as substrate incubated for 90 mins in presence of ATP by ADP-Glo kinase assay
[6] = target: Cyclin-dependent kinase 1/cyclin B1 (Homo sapiens, UniProt P06493); test: Inhibition of CDK1/CyclinB1 (unknown origin) using histone H1 (GGGPATPKKAKKL) as substrate incubated for 80 mins in presence of ATP by ADP-Glo kinase assay; assay type: protein-complex assay
CDK6/cyclin D3 = CDK6/cyclin D3 (Homo sapiens, UniProt Q00534); test: Inhibition of human recombinant N-terminal GST-tagged CDK6 (M1-A326 residues) and His6 tagged Cyclin D3 (M1-L292 residues) expressed in sf9 cells using histone H1 (GGGPATPKKAKKL) as substrate incubated for 60 mins in presence of ATP by ADP-Glo kinase assay
CDK7/Cyclin H/MNAT1 = CDK7/Cyclin H/MNAT1 (Homo sapiens, UniProt P50613); test: Inhibition of CDK7/cyclinH/MAT1 (unknown origin) using RBER-IRStide as substrate incubated for 120 mins in presence of ATP by ADP-Glo kinase assay; assay type: protein-complex assay
CDK2/Cyclin A2 = CDK2/Cyclin A2 (Homo sapiens, UniProt P24941); test: Inhibition of recombinant full length N-terminal GST tagged human CDK2/CyclinA expressed in baculovirus infected sf9 cells using histone H1 as substrate measured after 30 mins in presence of ATP by ADP-Glo kinase assay
Summary of the method: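 CDK2/cyclin A kinase inhibition; Ki values from the average of at least two experiments.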

[7] = target: T1, Cyclin-dependent kinase 5/CDK5 activator 1; test: as §1; assay type: cell-based; settings: sf9
Target sequence in this assay (Q00535 whole entry): as the sequence (Q00535 whole entry) above
Target sequence in this assay (Q15078 whole entry): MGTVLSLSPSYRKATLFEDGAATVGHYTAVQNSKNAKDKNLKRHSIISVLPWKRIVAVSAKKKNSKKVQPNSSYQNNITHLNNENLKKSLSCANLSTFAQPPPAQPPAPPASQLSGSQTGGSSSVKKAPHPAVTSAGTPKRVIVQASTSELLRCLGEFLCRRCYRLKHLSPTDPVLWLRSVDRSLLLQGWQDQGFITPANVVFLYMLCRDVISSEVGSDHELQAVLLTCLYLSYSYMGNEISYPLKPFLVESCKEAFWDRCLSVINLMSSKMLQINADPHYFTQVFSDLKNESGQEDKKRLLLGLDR

CDK9/cyclin T1, sequence (O60563 whole entry, the tested form may be a part): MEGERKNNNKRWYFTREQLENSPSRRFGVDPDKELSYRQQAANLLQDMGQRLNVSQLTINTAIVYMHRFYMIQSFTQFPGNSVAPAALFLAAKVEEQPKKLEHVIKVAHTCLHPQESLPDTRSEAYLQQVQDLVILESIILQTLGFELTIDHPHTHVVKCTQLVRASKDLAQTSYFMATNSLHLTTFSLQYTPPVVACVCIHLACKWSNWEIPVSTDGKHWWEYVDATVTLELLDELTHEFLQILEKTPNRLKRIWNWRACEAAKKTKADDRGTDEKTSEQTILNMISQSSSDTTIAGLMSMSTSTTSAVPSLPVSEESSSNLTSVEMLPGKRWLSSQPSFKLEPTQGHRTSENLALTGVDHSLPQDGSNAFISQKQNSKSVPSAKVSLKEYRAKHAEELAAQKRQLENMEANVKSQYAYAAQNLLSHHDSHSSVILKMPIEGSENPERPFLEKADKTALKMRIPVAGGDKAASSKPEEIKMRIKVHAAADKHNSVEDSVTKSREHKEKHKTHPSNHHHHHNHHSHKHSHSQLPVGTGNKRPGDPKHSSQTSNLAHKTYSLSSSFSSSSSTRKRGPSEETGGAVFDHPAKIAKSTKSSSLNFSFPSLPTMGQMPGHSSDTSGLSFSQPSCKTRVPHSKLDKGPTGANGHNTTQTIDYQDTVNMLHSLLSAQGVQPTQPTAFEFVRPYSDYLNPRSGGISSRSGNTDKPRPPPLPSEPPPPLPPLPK
CDK9/cyclin T1, sequence (P50750 whole entry, the tested form may be a part): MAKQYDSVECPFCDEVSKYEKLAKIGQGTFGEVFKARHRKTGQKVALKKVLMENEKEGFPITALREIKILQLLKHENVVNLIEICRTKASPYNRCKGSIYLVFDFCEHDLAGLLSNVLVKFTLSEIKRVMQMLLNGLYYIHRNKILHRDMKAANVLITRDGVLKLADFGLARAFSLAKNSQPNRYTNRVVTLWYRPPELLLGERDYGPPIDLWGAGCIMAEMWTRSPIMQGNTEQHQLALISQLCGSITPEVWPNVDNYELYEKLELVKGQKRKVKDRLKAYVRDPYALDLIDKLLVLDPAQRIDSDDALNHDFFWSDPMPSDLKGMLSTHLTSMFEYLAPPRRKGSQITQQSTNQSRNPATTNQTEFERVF
Cyclin-dependent kinase 5/CDK5 activator 1 (Homo sapiens, UniProt Q00535), sequence (Q00535 whole entry): as the sequence (Q00535 whole entry) above
Cyclin-dependent kinase 5/CDK5 activator 1 (Homo sapiens, UniProt Q00535), sequence (Q15078 whole entry, further chain): as the sequence (Q15078 whole entry) above
Cyclin-dependent kinase 4/cyclin D1, sequence (P11802 whole entry, the tested form may be a part): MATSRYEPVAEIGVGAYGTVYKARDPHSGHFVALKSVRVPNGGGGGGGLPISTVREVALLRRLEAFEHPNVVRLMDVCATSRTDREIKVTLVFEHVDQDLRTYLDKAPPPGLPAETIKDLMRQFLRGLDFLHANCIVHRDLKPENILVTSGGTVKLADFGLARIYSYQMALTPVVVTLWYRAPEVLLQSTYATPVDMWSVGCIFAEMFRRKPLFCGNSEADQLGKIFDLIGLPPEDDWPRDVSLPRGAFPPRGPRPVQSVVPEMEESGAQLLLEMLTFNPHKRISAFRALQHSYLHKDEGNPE
Cyclin-dependent kinase 4/cyclin D1, sequence (P24385 whole entry, further chain, the tested form may be a part): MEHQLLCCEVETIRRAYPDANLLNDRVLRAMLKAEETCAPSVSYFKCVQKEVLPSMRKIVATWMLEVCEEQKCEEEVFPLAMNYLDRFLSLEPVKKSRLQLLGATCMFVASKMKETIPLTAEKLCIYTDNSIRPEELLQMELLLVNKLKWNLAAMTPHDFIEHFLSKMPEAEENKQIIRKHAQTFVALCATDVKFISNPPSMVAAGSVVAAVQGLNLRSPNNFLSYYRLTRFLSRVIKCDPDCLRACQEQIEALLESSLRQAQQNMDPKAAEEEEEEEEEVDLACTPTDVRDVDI
Cyclin-dependent kinase 1/cyclin B1, sequence (P06493 whole entry, the tested form may be a part): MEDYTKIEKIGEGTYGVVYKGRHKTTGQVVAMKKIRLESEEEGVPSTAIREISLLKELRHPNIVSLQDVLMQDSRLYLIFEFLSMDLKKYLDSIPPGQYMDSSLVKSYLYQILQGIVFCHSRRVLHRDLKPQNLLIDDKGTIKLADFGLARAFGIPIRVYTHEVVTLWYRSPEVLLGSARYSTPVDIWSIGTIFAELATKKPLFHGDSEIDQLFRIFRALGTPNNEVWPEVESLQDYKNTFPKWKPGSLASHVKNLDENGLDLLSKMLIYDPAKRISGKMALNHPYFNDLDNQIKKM
Cyclin-dependent kinase 1/cyclin B1, sequence (P14635 whole entry, further chain, the tested form may be a part): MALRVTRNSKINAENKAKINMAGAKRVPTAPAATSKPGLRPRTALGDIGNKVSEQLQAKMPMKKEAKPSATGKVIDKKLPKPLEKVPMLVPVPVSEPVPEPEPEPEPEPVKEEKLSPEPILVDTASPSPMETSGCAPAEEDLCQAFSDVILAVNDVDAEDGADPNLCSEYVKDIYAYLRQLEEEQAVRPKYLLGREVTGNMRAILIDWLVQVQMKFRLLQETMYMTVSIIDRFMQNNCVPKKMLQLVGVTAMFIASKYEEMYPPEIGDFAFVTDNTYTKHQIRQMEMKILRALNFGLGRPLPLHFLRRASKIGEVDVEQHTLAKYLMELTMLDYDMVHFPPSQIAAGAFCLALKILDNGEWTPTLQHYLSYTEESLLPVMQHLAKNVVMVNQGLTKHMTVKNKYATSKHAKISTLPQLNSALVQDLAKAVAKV
CDK7/Cyclin H/MNAT1, sequence (P51946 whole entry): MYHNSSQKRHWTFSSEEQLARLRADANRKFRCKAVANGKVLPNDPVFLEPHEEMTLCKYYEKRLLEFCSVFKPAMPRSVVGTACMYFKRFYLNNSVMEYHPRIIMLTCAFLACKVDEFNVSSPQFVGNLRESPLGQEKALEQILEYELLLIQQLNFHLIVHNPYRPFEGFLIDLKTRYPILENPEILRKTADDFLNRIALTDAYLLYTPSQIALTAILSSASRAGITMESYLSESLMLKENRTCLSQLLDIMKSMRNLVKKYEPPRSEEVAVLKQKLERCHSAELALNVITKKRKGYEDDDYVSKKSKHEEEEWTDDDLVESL
CDK7/Cyclin H/MNAT1, sequence (P50613 whole entry): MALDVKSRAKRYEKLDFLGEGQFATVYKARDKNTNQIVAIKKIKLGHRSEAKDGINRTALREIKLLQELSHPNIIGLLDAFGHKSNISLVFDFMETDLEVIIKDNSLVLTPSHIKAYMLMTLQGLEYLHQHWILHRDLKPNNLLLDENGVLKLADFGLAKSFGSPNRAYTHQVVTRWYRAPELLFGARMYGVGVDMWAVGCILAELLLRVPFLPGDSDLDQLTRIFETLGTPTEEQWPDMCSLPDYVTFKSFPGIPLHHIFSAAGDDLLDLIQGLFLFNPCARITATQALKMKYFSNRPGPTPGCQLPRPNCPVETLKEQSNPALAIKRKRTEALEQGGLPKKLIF
CDK7/Cyclin H/MNAT1, sequence (P51948 whole entry, further chain): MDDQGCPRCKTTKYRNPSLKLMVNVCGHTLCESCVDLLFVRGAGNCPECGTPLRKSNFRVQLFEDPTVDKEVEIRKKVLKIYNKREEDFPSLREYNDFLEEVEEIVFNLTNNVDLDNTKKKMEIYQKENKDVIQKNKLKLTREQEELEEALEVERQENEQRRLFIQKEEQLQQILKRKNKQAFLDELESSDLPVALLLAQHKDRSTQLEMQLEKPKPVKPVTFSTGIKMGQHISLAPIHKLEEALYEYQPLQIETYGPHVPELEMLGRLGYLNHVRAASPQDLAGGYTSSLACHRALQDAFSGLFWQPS

| Compound | Ki [1] | GI50 (MV4-11) | inhibition [2] | inhibition [3] | also measured |
| --- | --- | --- | --- | --- | --- |
| O=C(Nc1cccc(CN2CCCC2)c1)c1n[nH]c2ccccc12 | 2.03 µM | 8.62 µM |  |  | GI50 (MOLM-13): 3.83 µM |
| COc1cc(Cl)ccc1Nc1ncc2c(n1)CCCC2 |  |  | 45% | inactive |  |
| COc1ccc(Nc2ncc3c(n2)CCC3)cc1 | 1.72 µM | 0.84 µM |  |  | GI50 (MOLM-13): 1.1 µM |
| FC(F)(F)Oc1ccccc1Nc1ncc2c(n1)CCCC2 |  |  | 9% | inactive |  |
| COc1ccccc1Nc1ncc2c(n1)CCCC2 |  |  | 22% | 2% |  |
| c1ccc(Nc2ncc3c(n2)CCCC3)cc1 | 0.88 µM | 9.83 µM |  |  | IC50 [1]: 1.76 µM; GI50 (MOLM-13): 5.63 µM |
| FC(F)(F)c1ccccc1Nc1ncc2c(n1)CCCC2 |  |  | 10% | 8% |  |
| Cc1c(Nc2ncc3c(n2)CCCC3)cccc1NS(C)(=O)=O |  |  | 63% |  |  |
| O=[N+]([O-])c1cccc(Nc2ncc3c(n2)CCCC3)c1 | 1.26 µM | 3.5 µM | 83% | 87% | Ki [4]: > 5 µM; Ki [5]: > 5 µM; Ki (CDK9/cyclin T1): > 5 µM; Ki [6]: > 5 µM; Ki (CDK6/cyclin D3): > 5 µM; Ki (CDK7/Cyclin H/MNAT1): > 5 µM; Ki (CDK2/Cyclin A2): 1.1 µM |
| CCc1cccc(Nc2ncc3c(n2)CCCC3)c1 | 1.23 µM | 2.6 µM | 78% | 39% | Ki [4]: > 5 µM; Ki [5]: > 5 µM; Ki (CDK9/cyclin T1): > 5 µM; Ki [6]: > 5 µM; Ki (CDK6/cyclin D3): > 5 µM; Ki (CDK7/Cyclin H/MNAT1): > 5 µM; Ki (CDK2/Cyclin A2): > 5 µM |
| COc1cccc(Nc2ncc3c(n2)CCCC3)c1 | 1.01 µM | 2.28 µM | 85% | 93% | Ki [4]: > 5 µM; Ki [5]: > 5 µM; Ki (CDK9/cyclin T1): > 5 µM; Ki [6]: > 5 µM; Ki (CDK6/cyclin D3): > 5 µM; Ki (CDK7/Cyclin H/MNAT1): > 5 µM; Ki (CDK2/Cyclin A2): 1.11 µM |
| Cc1ccc(Nc2ncc3c(n2)CCCC3)cc1 | 1.44 µM | 6 µM | 77% | 58% | Ki [4]: > 5 µM; Ki [5]: > 5 µM; Ki (CDK9/cyclin T1): > 5 µM; Ki [6]: > 5 µM; Ki (CDK6/cyclin D3): > 5 µM; Ki (CDK7/Cyclin H/MNAT1): > 5 µM; Ki (CDK2/Cyclin A2): 4.54 µM |
| COc1ccc(Nc2ncc3c(n2)CCCC3)cc1 |  |  | 1% | 3% |  |
| COc1ccc(Nc2ncc3c(n2)CCCC3)c(OC)c1F |  |  | 21% | 7% |  |
| CC1(C)CC(=O)c2cnc(NC(=O)c3ccc(F)cc3)nc2C1 |  |  |  |  | Ki [7]: Not Active |
| Cc1ccccc1Nc1ncc2c(n1)CCCC2 | 0.99 µM | > 10 µM | 82% | 54% | Ki [4]: > 5 µM; Ki [5]: > 5 µM; Ki (CDK9/cyclin T1): > 5 µM; Ki [6]: > 5 µM; Ki (CDK6/cyclin D3): > 5 µM; Ki (CDK7/Cyclin H/MNAT1): > 5 µM; Ki (CDK2/Cyclin A2): 4.12 µM |
| CCOc1ccccc1Nc1ncc2c(n1)CCCC2 |  |  | 4% | 2% |  |
| FC(F)(F)c1cccc(Nc2ncc3c(n2)CCCC3)c1 |  |  | 5% | 7% |  |
| FC(F)(F)c1ccc(Nc2ncc3c(n2)CCCC3)cc1 |  |  | 6% | 7% |  |
